Most compounds without a hit are left out; they make up all but 1.9% or so of the library.
SR-BI DiI-HDL act = activators of SR-BI mediated HDL lipid uptake. CHO ldlA[mSR-BI] cells, DiI-HDL uptake fluorescence, 3 h; 100 = double the neutral-control signal. activation, % at 12.5 µM. 320,000 tested, 0.096% active;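 active = mean replicate activation of at least 60% and every replicate at or above 60%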;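 note: 0% = median plate neutral-control signal and 100% = twice that signal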
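Test system: SR-BI-overexpressing, LDLR-lacking CHO cells; Medium: Ham's F12 with 0.5% BSA, HEPES 25 mM, pH 7.4; Schedule: 3 h, 37 °C; Technique: bottom-read fluorescence, 550/595 nm.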
Glyco luc inh = blocks N-linked glycosylation in D54 reporter cells. D54 ERlucT glycosylation luciferase reporter, 24 h; percent of 100 nM tunicamycin response. reporter increase, % at 12.5 µM. 360,000 tested, 0.23% active. AID 588692;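 active = mean luciferase reporter signal, scaled so untreated is 0 and the glycosylation-blocking control 100, at or above a set limit in every replicate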;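 note: luciferase carries N-glycosylation sites so blocking glycosylation raises the light; 0% = median of neutral control wells and 100% = median of 100 nM tunicamycin wells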
Rtt109 Vps75 = C. albicans Rtt109 histone acetyltransferase inhibition; inhibition, % at 34.9 µM; 330,000 tested, 0.16% active; purified Rtt109/Vps75, ThioGlo CoA-SH fluorescence, 4 h; Q5AAJ8;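 active = inhibition of at least 50% in every replicate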
PglD inh = inhibitors of Campylobacter jejuni PglD acetyltransferase; purified PglD enzyme, DTNB colorimetric CoA detection; inhibition, % at 12.5 µM; 360,000 tested, 0.098% active; in the data active = inhibition above about 16%, passing the limit was not always enough
SR-BI DiI inh = mouse SR-BI HDL lipid transfer inhibition | 320,000 tested, 0.96% active | inhibition, % at 12.5 µM | Q61009 | AID 488896 | ldlA[mSR-BI] CHO cells, DiI-HDL uptake fluorescence, 3 h;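 active = mean replicate inhibition of at least 70% and a set share of replicates each scoring 70 or more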;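 note: 0% = median of neutral control wells and 100% = median of positive control wells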
Target sequence (Q61009 whole entry, looked up): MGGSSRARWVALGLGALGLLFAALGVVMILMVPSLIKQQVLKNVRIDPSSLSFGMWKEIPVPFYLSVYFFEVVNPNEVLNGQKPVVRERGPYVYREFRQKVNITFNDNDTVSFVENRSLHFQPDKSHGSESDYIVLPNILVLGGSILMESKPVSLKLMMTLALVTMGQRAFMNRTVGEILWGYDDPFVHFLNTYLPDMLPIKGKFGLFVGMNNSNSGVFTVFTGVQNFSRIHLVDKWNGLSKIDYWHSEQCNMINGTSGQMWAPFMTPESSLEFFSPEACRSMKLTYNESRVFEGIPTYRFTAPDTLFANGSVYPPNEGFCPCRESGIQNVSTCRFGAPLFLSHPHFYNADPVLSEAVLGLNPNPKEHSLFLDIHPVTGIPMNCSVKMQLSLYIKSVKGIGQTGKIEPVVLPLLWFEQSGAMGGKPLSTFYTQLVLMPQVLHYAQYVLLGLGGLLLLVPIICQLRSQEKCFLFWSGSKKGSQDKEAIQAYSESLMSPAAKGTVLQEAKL
HIV Env fusion = blocks HIV Env-driven cell-cell fusion. inhibition, % at 12.3 µM. HeLa-JRFL Env/CEM21 cell fusion, luciferase. AID 651610. 360,000 tested, 1.1% active;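 active = mean replicate inhibition score of at least 50 and every replicate individually at or above 50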;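 note: 0% = plate neutral controls and 100% = maraviroc near 300 nM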
Starred values were filed as active, the others as inactive; ? = inconclusive; . = not tested or not shown; [ ] = another dose, or the depositor's remark.

SMILES	SR-BI DiI-HDL act	Glyco luc inh	Rtt109 Vps75	PglD inh	SR-BI DiI inh	HIV Env fusion
Cc1ccsc1/C=N/Nc1ccc(C(=O)O)cc1	6	-23	-6	-1	-6	52
O=C(CNc1cccc2ccccc12)N/N=C/c1ccc[nH]1	-15	2	18	.	16	-7
Cc1ccc(CNC(=O)c2ccc(N3CCC4(CC3)CC(c3cccc(Br)c3)=NO4)c(NC(=O)c3ccc(Br)cc3)c2)cc1	-2	-3	1	-3	2	11
Cc1cc2oc(=O)cc(-c3ccccc3)c2c(C)c1-c1ccc(CO)cc1	-75	0	3	0	75*	-73
CC(C)C[C@H](NC(=O)c1[nH]cnc1C(=O)N[C@@H](Cc1ccccc1)C(=O)OCc1ccccc1)C(=O)OCc1ccccc1	14	-1	-2	-5	-14	-15
O=C1[C@H](Cc2ccccc2)NCCCC[C@H](c2ccc(Cl)cc2)N1Cc1ccccc1	7	-5	-2	2	-7	86*
COc1ccccc1C(=O)Nc1ccc2c(c1)CN(C(=O)CSC)CC2	-37	9	3	1	37	-26
C[C@H]1CN([C@@H](C)CO)C(=O)c2cc(C3=CCCCC3)cnc2O[C@H]1CN(C)C(=O)c1ccc2c(c1)OCO2	.	.	.	-1	.	2[16.7 µM]
Cc1nc(N2CCOCC2)c2c(C)c(C(=O)Nc3ccccc3C(F)(F)F)sc2n1	-40	-2	3	-2	40	4
COCC(=O)Nc1ccc2c(c1)[C@H]1C[C@@H](CC(=O)NCc3ccc(-c4ccccc4)cc3)O[C@H](CO)[C@H]1O2	.	.	.	2	.	39[16.7 µM]
COc1ccc(C(=O)/C=C/c2ccccc2)c(OC)c1	-34	9	3	-6	34	.
O=C(CN1CCCc2ccccc21)N/N=C/c1c(O)ccc2ccccc12	195*	-10	1	.	-195	20
COc1ccc(C(=O)Nc2ccc(NC(=O)c3ccccn3)cn2)cc1	-60	-4	-3	1	60	-2
COc1ccc(S(=O)(=O)/N=C2/NC(=O)/C(=C\c3cc(OC)c(OC)cc3[N+](=O)[O-])S2)cc1	.	2	7	6	.	40*
C[C@H]1CCCCO[C@@H](CN(C)Cc2ccc(C(F)(F)F)cc2)[C@@H](C)CN([C@@H](C)CO)C(=O)c2cc(NC(=O)Nc3ccc(C(F)(F)F)cc3)ccc2O1	.	.	.	2	.	82*[16.7 µM]
O=C(NCC1CC1)[C@H]1[C@H](CO)[C@H]2Cn3c(ccc(-c4cccnc4)c3=O)[C@H]2N1Cc1cocn1	.	.	.	1	.	.
CCOc1nc(C)nc(NC(=O)NS(=O)(=O)c2ccccc2Cl)n1	61*	6	-6	-3	-61	20
CC(=O)c1ccc(-c2c(C)cc3oc(=O)cc(-c4ccccc4)c3c2C)cc1	-56	-4	4	-1	56	-24
CCOC(=O)c1ccc(Nc2nc(C)cc(C)c2C#N)cc1	-73	3	4	3	73*	8
C[C@H]1CCCCO[C@H](CN(C)Cc2ccc(Cl)c(Cl)c2)[C@@H](C)CN([C@@H](C)CO)C(=O)c2cc(NC(=O)CCC(F)(F)F)ccc2O1	.	.	.	0	.	79*[16.7 µM]
C[C@H]1CN([C@@H](C)CO)C(=O)c2cccc(NS(=O)(=O)c3ccc(F)cc3)c2O[C@@H]1CN(C)Cc1ccc(-c2ccccc2)cc1	.	.	.	1	.	-28[16.7 µM]
CC(C)C[C@H](NC(=O)c1nc[nH]c1C(=O)N[C@@H](CC(C)C)C(=O)OC(C)(C)C)C(=O)OC(C)(C)C	-15	-1	-3	-6	15	70*
O=C(Nc1ncccc1O)c1ccc(NS(=O)(=O)c2ccc3[nH]c(=O)[nH]c3c2)cc1	-4	18	?	2	4	8
CCN(CC)c1ccc(Nc2nc(N3CCOCC3)c3ccccc3n2)cc1	0	-2	15	-2	0	57*
Oc1ccccc1-c1cc(C(F)(F)C(F)F)nc(-c2ccccc2)n1	-16	-3	-8	-3	16	-37
Cc1nn(C)cc1[C@@H]1C[C@H]2CN(Cc3cccc(Cl)c3)C(=O)[C@]23CCCN13	6	0	53*	.	-6	13

Screens from PubChem BioAssay.
